The text below walks through data of ChEMBL document CHEMBL1123540, “Potential antitumor agents. 45. Synthesis, DNA-binding interaction, and biological activity of triacridine derivatives” (J Med Chem, 1986).

Where “and” joins values, the source holds several entries; their conditions need not be identical. Equal values may be shown once.

Assay [1] is described as follows: In vitro inhibition of Escherichia coli DNA-dependent RNA polymerase using both calf thymus and phage T7 DNA template. The method, boiled down: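 E. coli RNA polymerase (0.65 μg) added to template DNA (2.5 μg; calf thymus or phage T7) plus drug. TCA-pyrophosphate precipitates counted by scintillation; IC50 from inhibition curves, mean of 2–4 determinations.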

The test system of assay [2] is Nucleic Acid. Description: Inhibitory concentration against ethidium bromide binding to DNA [poly(dA-dT)]. The assay is classed as nucleic-acid assay. The method, boiled down:
(§1)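 C50 is the micromolar drug concentration displacing 50% of ethidium bromide already bound to DNA, read by fluorescence. It is used as a comparative measure of DNA binding.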

Assay [3] relates to Nucleic Acid. The assay can be described thus: Inhibitory concentration against ethidium bromide binding to DNA [poly(dG-dC)]. The assay is classed as nucleic-acid assay. The gist of the method: as §1
The subject of the next assay is L1210. The assay can be described thus: Concentration of compound required to inhibit growth of L1210 leukemia cells in culture by 50%. The assay is classed as functional, cell-based. Particulars: Mus musculus. The gist of the method:
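L1210 leukemia cells grown in culture with continuous drug exposure for 70 h; IC50 in nanomolar, drug concentration giving 50% growth inhibition.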

For assay [4], the system named is P388. The assay can be described thus: Optimal dose administered ip as a solution in 0.1 mL of 30% v/v ethanol-water after intraperitoneal inoculation of 10e6 P388 leukemia cells. The assay is classed as functional, Mus musculus. The gist of the method:
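P388 leukemia cells (10^6) inoculated ip. Drug given ip in 30% v/v ethanol-water on days 1, 5 and 9, in mg/kg per day. The optimal dose is the one giving the best increase in lifespan over untreated tumor-bearing controls; >20% counted significant.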

For assay [5], the system named is P388. Description: Percentage increase in life span (ILS) of compound treated tumor-bearing animals compared to tumor-bearing controls when treated at the optimal dose. The assay is classed as functional, Mus musculus. The gist of the method: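 P388 leukemia: 10^6 cells inoculated intraperitoneally; drug given i.p. in 30% v/v ethanol-water on days 1, 5 and 9. Dose is in mg/kg per day. ILS is the percent increase in lifespan over untreated tumor-bearing controls at the optimal dose. Values above 20% count as significant.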

In general, IC50 refers to the concentration that inhibits the measured activity by half. High values mean weaker potency, low ones greater potency. As usually defined, the ILS is the gain in survival time of treated over control animals, in per cent. A lower ILS goes with a small benefit in survival. As for `Cl.O=C(CC(CC(=O)NCCCCCCNc1c2ccccc2nc2ccccc12)Nc1c2ccccc2nc2ccccc12)NCCCCCCNc1c2ccccc2nc2ccccc12`, the IC50 in assay [1] was 4.1 µM and 4 µM; in the assay with L1210 it was 0.35 µM. Further, the C50 with Nucleic Acid [2] and with Nucleic Acid [3] was 0.11 µM throughout. The compound also registered an Optimal dose in the assay on P388 [4] of 20 mg/kg/day. The compound further yielded an ILS with P388 [5] of 21%.
`Cl.O=C(CCCC(=O)NCCCNc1c2ccccc2nc2ccccc12)NCCCNc1c2ccccc2nc2ccccc12`: the IC50 in assay [1] is 7.5 µM and 6.2 µM; in the assay with L1210, 0.35 µM. In the assay on P388 [4], this compound had an Optimal dose of 13.3 mg/kg/day.
In the case of `Cl.O=C(CCCC(=O)NCCCCCCNc1c2ccccc2nc2ccccc12)NCCCCCCNc1c2ccccc2nc2ccccc12`, the IC50 in assay [1] was 4.9 µM and 4.7 µM; in the assay with L1210 it was 0.25 µM. Moreover, the C50 with Nucleic Acid [2] is 0.22 µM; in the assay on Nucleic Acid [3] it was 0.33 µM. In addition, the Optimal dose with P388 [4] was 45 mg/kg/day.
In the case of `Cl.O=C(CC(CC(=O)NCCCCCCCNc1c2ccccc2nc2ccccc12)Nc1c2ccccc2nc2ccccc12)NCCCCCCCNc1c2ccccc2nc2ccccc12`, the IC50 in assay [1] is 4.6 µM and 3.7 µM; with L1210, 0.59 µM. The C50 in the assay with Nucleic Acid [2] was 0.1 µM; in the assay on Nucleic Acid [3], 0.14 µM. Also, in the assay with P388 [4], the Optimal dose is 20 mg/kg/day.
For the compound `Cl.O=C(CC(CC(=O)NCCCCCNc1c2ccccc2nc2ccccc12)Nc1c2ccccc2nc2ccccc12)NCCCCCNc1c2ccccc2nc2ccccc12`, the IC50 was 4.1 µM and 4.5 µM in assay [1]; 0.58 µM in the assay with L1210. For the same compound, the C50 in the assay on Nucleic Acid [2] is 0.35 µM; in the assay with Nucleic Acid [3], 0.25 µM. For the same compound, the Optimal dose in the assay on P388 [4] was determined as 8.9 mg/kg/day. In the assay on P388 [5], this compound displayed an ILS of 21%.
Consider `NC(CC(=O)NCCCNc1c2ccccc2nc2ccccc12)CC(=O)NCCCNc1c2ccccc2nc2ccccc12`, for which the IC50 was 4.2 µM and 3.1 µM in assay [1]; 0.47 µM in the assay on L1210. In addition, the C50 came to 0.09 µM in the assay with Nucleic Acid [2] and 0.21 µM in the assay on Nucleic Acid [3].
In the case of `Cl.O=C(CC(CC(=O)NCCCNc1c2ccccc2nc2ccccc12)Nc1c2ccccc2nc2ccccc12)NCCCNc1c2ccccc2nc2ccccc12`, the IC50 in assay [1] was 13.2 µM and 12.8 µM; in the assay on L1210, 0.8 µM. The C50 in the assay with Nucleic Acid [2] stood at 0.1 µM; in the assay with Nucleic Acid [3], 0.19 µM. In the assay on P388 [4], this compound returned an Optimal dose of 8.9 mg/kg/day.
For `Cl.O=C(CCCC(=O)NCCCCCCCNc1c2ccccc2nc2ccccc12)NCCCCCCCNc1c2ccccc2nc2ccccc12`, the IC50 in assay [1] is 6.2 µM and 4.5 µM; with L1210, 0.96 µM. Moreover, the C50 came to 0.15 µM in the assay with Nucleic Acid [2] and 0.23 µM in the assay on Nucleic Acid [3]. In the assay with P388 [4], this compound yielded an Optimal dose of 30 mg/kg/day.
On to `Cl.O=C(CCCC(=O)NCCNc1c2ccccc2nc2ccccc12)NCCNc1c2ccccc2nc2ccccc12`, for which the IC50 in assay [1] was 9.2 µM and 6.7 µM; with L1210, 3.08 µM. Moreover, the C50 came to 0.3 µM in the assay with Nucleic Acid [2] and 0.29 µM with Nucleic Acid [3]. In the assay on P388 [4], the Optimal dose was determined as 30 mg/kg/day.
Take `Cl.O=C(CC(CC(=O)NCCCCNc1c2ccccc2nc2ccccc12)Nc1c2ccccc2nc2ccccc12)NCCCCNc1c2ccccc2nc2ccccc12`: the IC50 in assay [1] is 5.9 µM and 5.4 µM; in the assay on L1210, 2.3 µM. In addition, the C50 was determined as 0.08 µM in the assay with Nucleic Acid [2] and 0.13 µM with Nucleic Acid [3]. Also, the Optimal dose in the assay with P388 [4] was determined as 8.9 mg/kg/day.
Take `Cl.O=C(CCCC(=O)NCCCCNc1c2ccccc2nc2ccccc12)NCCCCNc1c2ccccc2nc2ccccc12`: the IC50 in assay [1] was 4.6 µM and 4.1 µM; in the assay on L1210, 0.24 µM. In addition, the C50 with Nucleic Acid [2] was 0.28 µM; with Nucleic Acid [3], 0.13 µM. Moreover, the Optimal dose in the assay with P388 [4] came to 20 mg/kg/day. In the assay with P388 [5], this compound yielded an ILS of 30%.
On to `Cl.O=C(CC(CC(=O)NCCNc1c2ccccc2nc2ccccc12)Nc1c2ccccc2nc2ccccc12)NCCNc1c2ccccc2nc2ccccc12`, for which the half-inhibitory concentration (IC50) in assay [1] is 30.3 µM and 30 µM; with L1210, 5.9 µM. Moreover, the C50 in the assay on Nucleic Acid [2] was 0.43 µM; with Nucleic Acid [3], 0.38 µM. Also, the Optimal dose in the assay on P388 [4] stood at 3.9 mg/kg/day.
Consider `Cl.O=C(CCCC(=O)NCCCCCNc1c2ccccc2nc2ccccc12)NCCCCCNc1c2ccccc2nc2ccccc12`, for which the IC50 was 5.2 µM and 4.2 µM in assay [1]; 0.17 µM in the assay with L1210. The C50 in the assay with Nucleic Acid [2] was determined as 0.28 µM; in the assay on Nucleic Acid [3] it was 0.24 µM. The compound also showed an Optimal dose in the assay with P388 [4] of 20 mg/kg/day. In the assay with P388 [5], this compound registered an ILS of 33%.
